Assay results gathered from unrelated publications.
OPRM1: Mu-type opioid receptor (OPRM1, Homo sapiens, UniProt P35372)
GRK4: G protein-coupled receptor kinase 4 (GRK4, Homo sapiens, UniProt P32298)

SMILES	target	read-out	action	technique	concentration	measurement	value
Cc1cc(F)cc2c(CCC(=O)N[C@@H]3C(=O)NC[C@H]3O)c(-c3ccc(F)cc3)[nH]c12	OPRM1	cell-free assay	–	–	10 µM	inhibition	5%
COc1ccc2oc(-c3ccc4nc(N)oc4c3)c/c(=N\c3ccccc3NC(=O)CCN)c2c1	Protein kinase C alpha type (PRKCA, Homo sapiens, UniProt P17252)	binding	–	–	1 µM	remaining binding	100%
C1=C/COCc2cc(ccc2OCCN2CCCC2)Nc2nccc(n2)-c2cccc(c2)COC/1	eIF-2-alpha kinase GCN2 (EIF2AK4, Homo sapiens, UniProt Q9P2K8, S808G)	binding	–	–	0.1 µM	remaining binding	9.6%
Cc1cc(S(=O)(=O)N[C@H]2CC[C@H](CN3CCN(c4ccc(C5CCC(=O)NC5=O)cc4F)CC3)CC2)ccc1Nc1ncc(C(F)(F)F)c(N2CCC[C@](C)(O)C2)n1 (stereo partly shown)	GRK4	binding	–	competition with immobilised ligand	1 µM	remaining binding	89%
NC/C(=C\F)COc1cccc(Cn2c(=S)[nH]c(=O)c3[nH]cnc32)c1	OPRM1	ligand displacement	–	radioligand	10 µM	inhibition	< 50%
C[C@]1(O)CCCN(c2nc(Nc3ccc(S(=O)(=O)N[C@H]4CC[C@H](CN5CCN(c6ccc(C7CCC(=O)NC7=O)cc6F)CC5)CC4)cc3Cl)ncc2C(F)(F)F)C1 (stereo partly shown)	GRK4	binding	–	competition with immobilised ligand	1 µM	remaining binding	93%
CCCCC(=O)Nc1ccc(-c2ccc3ncn(CCC)c(=O)c3c2)cn1	Ephrin type-A receptor 6 (EPHA6, Homo sapiens, UniProt Q9UF33)	binding	–	competition with immobilised ligand	0.5 µM	remaining binding	100%
Cc1cc(O)c(-c2ccc([C@@H](C)CN(C)C)cc2)c2c1[nH]c(=O)c1sccc12	SRSF protein kinase 1 (SRPK1, Homo sapiens, UniProt Q96SB4)	enzyme activity	inhibitor	–	0.1 µM	inhibition	1.88%
C#Cc1cc(-c2cc(Nc3nc(N[C@@H](C)c4ccc(F)cn4)ncc3Cl)n[nH]2)ccc1C=O	cGMP-dependent protein kinase 1 (PRKG1, Homo sapiens, UniProt Q13976)	enzyme activity	inhibitor	–	0.2 µM	inhibition	3.89%
CCN1/C(=C/C(C)=O)Sc2ccc(F)cc21	OPRM1	ligand displacement	–	radioligand	10 µM	inhibition	0.11%
